As usually defined, the ED50 is the dose that gives a 50% effect, or the effect in half of the subjects.

From ChEMBL document CHEMBL1123860, “C1- and C3-methyl-substituted derivatives of 7-hydroxy-2-(di-n-propylamino)tetralin: activities at central dopamine receptors” (1987) come the findings set out here.

The species named for assay [1] is Rattus norvegicus. Put plainly: Tested for locomotor activity by measuring accumulated counts/30 min in reserpine-pretreated rats. Format: functional. The essentials:
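Rats given reserpine 5 mg/kg sc 18 h beforehand, then test drug sc immediately before the session. Motor activity recorded by photocell motility meter as accumulated counts over 30 min, mean ± SEM (n = 3–4). Reserpine controls were used; Student's t test. Injection volume 5 mL/kg at roughly neutral pH.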

For assay [2], the species on record is Rattus norvegicus. Put plainly: Effect on half-maximal decrease of DOPA formation in rat striatal regions; In active (no significant effect […]). Format: functional, organism-based.
The species named for assay [3] is Rattus norvegicus. Put plainly: Tested for locomotor activity by measuring accumulated counts/30 min in reserpine-non-pretreated rats. The assay is classed as functional. Summed up:
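Nonpretreated rats were injected with test drug 5 min before a photocell motility session, and counts were accumulated over 30 min. Activity expressed as percent of saline controls, mean ± SEM (n = 3–5), compared by Student's t test. Injections were 5 mL/kg at approximately neutral pH.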

The species named for assay [4] is Rattus norvegicus. Put plainly: Effect on half-maximal decrease of DOPA formation in rat limbic regions; In active (no significant effect […]). The conditions noted are these: Limbic system. The assay is classed as functional.
Assay [5] is filed under the species Rattus norvegicus. Put plainly: Effect on half-maximal decrease of DOPA formation in rat striatal regions. The assay is classed as functional.
The species named for assay [6] is Rattus norvegicus. Put plainly: Effect on half-maximal decrease of DOPA formation in rat limbic regions. The assay is classed as functional. Conditions: Limbic system.
The test system of assay [7] is Rattus norvegicus. Put plainly: Effect on half-maximal decrease of DOPA formation in rat limbic regions; In active (no significant decrease at […] sc). Format: functional, organism-based. Conditions: Limbic system.

Where “and” joins values, the source holds several entries; their conditions need not be identical. Equal values may be shown once. Calls of active or inactive are those of the source. The rule behind the calls is not given here.

As for `CCCN(CCC)[C@H]1Cc2cc(O)ccc2C[C@H]1C`, the No. of counts is 331 counts/30 min in the assay filed under Rattus norvegicus [1] and 119% in the assay listed under Rattus norvegicus [3]. Moreover, the ED50 entry in the assay listed under Rattus norvegicus [2] and in the assay listed under Rattus norvegicus [4] was “inactive” in each case. Besides, the figures for the ED50 in the assay listed under Rattus norvegicus [5] and in the assay listed under Rattus norvegicus [6] were 7.5 µmol/kg and 11 µmol/kg, respectively.

In the case of `CCCN(CCC)[C@H]1Cc2cc(O)ccc2C[C@@H]1C`, the figures for the No. of counts in the assay listed under Rattus norvegicus [1] and in the assay listed under Rattus norvegicus [3] were 35 counts/30 min and 89%, respectively. Further, the ED50 result in the assay filed under Rattus norvegicus [2] and in the assay listed under Rattus norvegicus [4] was “inactive” throughout.

With `CCCN(CCC)[C@H]1Cc2cc(OC)ccc2CC1C` (stereo partly specified), the ED50 entry in the assay filed under Rattus norvegicus [2] and in the assay listed under Rattus norvegicus [4] was “inactive” each time. Moreover, in the assay filed under Rattus norvegicus [3], the No. of counts is 96%.

For `CCCN(CCC)[C@@H]1CCc2ccc(O)cc2C1`, the No. of counts in the assay listed under Rattus norvegicus [1] is 46 counts/30 min. For the same compound, the ED50 in the assay filed under Rattus norvegicus [5] and in the assay listed under Rattus norvegicus [6] was 0.01 µmol/kg in each case.

As to `CCCN[C@H]1Cc2cc(OC)ccc2CC1C` (stereo partly specified), the ED50 result in the assay listed under Rattus norvegicus [2] and in the assay listed under Rattus norvegicus [4] was “inactive” throughout. Besides, the No. of counts in the assay filed under Rattus norvegicus [3] turned out to be 128%.

For `CCCN(CCC)[C@@H]1CCc2ccc(OC)cc2C1C` (single isomer, unassigned; 5) [listing 1 of 2 here], the No. of counts in the assay filed under Rattus norvegicus [1] was 4 counts/30 min; in the assay listed under Rattus norvegicus [3], 109% and 92%.

For the compound `CCCN(CCC)[C@@H]1CCc2ccc(OC)cc2C1C` (single isomer, unassigned; 5) [listing 2 of 2 here], the ED50 result in the assay filed under Rattus norvegicus [2], with Rattus norvegicus [7] and in the assay filed under Rattus norvegicus [4] was “inactive” each time.

In the case of `CCCN(CCC)[C@@H]1CCc2ccc(O)cc2C1C` (single isomer, unassigned; 6) [listing 1 of 2 here], the No. of counts in the assay filed under Rattus norvegicus [1] is 14 counts/30 min and 17 counts/30 min; in the assay listed under Rattus norvegicus [3], 126% and 136%.

For `CCCN(CCC)[C@@H]1CCc2ccc(O)cc2C1C` (single isomer, unassigned; 6) [listing 2 of 2 here], the ED50 entry in the assay listed under Rattus norvegicus [2] and in the assay filed under Rattus norvegicus [4] was “inactive” each time.

On to `CCCN(CCC)[C@@H]1CCc2ccc(OC)cc2C1C` (single isomer, unassigned; 9) [listing 1 of 2 here], for which, in the assay listed under Rattus norvegicus [3], the No. of counts is 38% and 28%. Moreover, the ED50 was determined as 0.9 µmol/kg in the assay listed under Rattus norvegicus [4] (ip) and 1.3 µmol/kg in the assay listed under Rattus norvegicus [5].

In the case of `CCCN(CCC)[C@@H]1CCc2ccc(OC)cc2C1C` (single isomer, unassigned; 9) [listing 2 of 2 here], the ED50 result in the assay listed under Rattus norvegicus [2] and in the assay filed under Rattus norvegicus [4] was “inactive” throughout.

Turning to `CCCN(CCC)[C@@H]1CCc2ccc(O)cc2C1C` (single isomer, unassigned; 10) [listing 1 of 2 here], the No. of counts in the assay listed under Rattus norvegicus [1] is 50 counts/30 min and 20 counts/30 min.

For `CCCN(CCC)[C@@H]1CCc2ccc(O)cc2C1C` (single isomer, unassigned; 10) [listing 2 of 2 here], the ED50 result in the assay filed under Rattus norvegicus [2] and in the assay listed under Rattus norvegicus [4] was “inactive” throughout.

In the case of `CCCN[C@@H]1CCc2ccc(O)cc2C1C` (single isomer, unassigned; (+)), in the assay filed under Rattus norvegicus [1], the No. of counts amounted to 59 counts/30 min. Further, the values for the ED50 in the assay listed under Rattus norvegicus [5] and in the assay filed under Rattus norvegicus [6] were 1.2 µmol/kg and 1.4 µmol/kg, respectively.

For `CCCN[C@@H]1CCc2ccc(O)cc2C1C` (single isomer, unassigned; (-)) [listing 1 of 2 here], the No. of counts in the assay listed under Rattus norvegicus [1] was 8 counts/30 min.

Take `CCCN[C@@H]1CCc2ccc(O)cc2C1C` (single isomer, unassigned; (-)) [listing 2 of 2 here]: the ED50 entry in the assay filed under Rattus norvegicus [2] and in the assay filed under Rattus norvegicus [4] was “inactive” throughout.

As to `CN1CCc2cccc3c2[C@H]1Cc1ccc(O)c(O)c1-3` [APOMORPHINE], the results for the No. of counts in the assay filed under Rattus norvegicus [1] and in the assay listed under Rattus norvegicus [3] were 366 counts/30 min and 227%, respectively. Moreover, the 50% effective dose (ED50) in the assay filed under Rattus norvegicus [5] and in the assay filed under Rattus norvegicus [6] was 0.04 µmol/kg in each case.

`O=C(CCCN1CCC(O)(c2ccc(Cl)cc2)CC1)c1ccc(F)cc1` [HALOPERIDOL]: the ED50 result in the assay filed under Rattus norvegicus [2] and in the assay filed under Rattus norvegicus [4] was “inactive” each time. The No. of counts in the assay filed under Rattus norvegicus [3] was 3%. Moreover, the ED50 in the assay filed under Rattus norvegicus [5] and in the assay filed under Rattus norvegicus [6] was 0.19 µmol/kg in each case.
